# What was measured:
# [1] = molecular target: P2Y purinoceptor 12 (Homo sapiens, UniProt Q9H244); assay: Displacement of [33P]ADP from human recombinant P2Y12 receptor expressed in CHO cells; format: cell-based
# Outline: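 Washed membranes from CHO cells expressing synthetic human P2Y12, incubated 1 h at room temperature with 0.2 nM 33P-MeSADP in 50 mM Tris/100 mM NaCl/1 mM EDTA. Compound was tested as a 7-point 3-fold series in triplicate. Nonspecific binding was defined with 300 nM 2-MeSADP, followed by filtration.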
# [2] = Antiplatelet aggregation activity against adenosine diphosphate-induced human platelet rich plasma assessed as inhibition of platelet aggregation by turbidimetric method; format: functional; conditions: Homo sapiens, Platelet, Plasma
# Outline: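 Human PRP, prepared by two-step centrifugation and adjusted to 330 000 platelets/μL with PPP. Compound was preincubated 5 min at 37 °C in 0.5% DMSO, then 20 μM ADP was added. OD626 was read kinetically for 15 min at 37 °C with mixing between reads.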
# [3] = test system: Platelet; assay: Relative potency, ratio of IC50 for drug to IC50 for AZD-6140 for platelet aggregation in human platelet rich plasma; format: functional
# Chain of P2Y purinoceptor 12 (Q9H244 whole entry): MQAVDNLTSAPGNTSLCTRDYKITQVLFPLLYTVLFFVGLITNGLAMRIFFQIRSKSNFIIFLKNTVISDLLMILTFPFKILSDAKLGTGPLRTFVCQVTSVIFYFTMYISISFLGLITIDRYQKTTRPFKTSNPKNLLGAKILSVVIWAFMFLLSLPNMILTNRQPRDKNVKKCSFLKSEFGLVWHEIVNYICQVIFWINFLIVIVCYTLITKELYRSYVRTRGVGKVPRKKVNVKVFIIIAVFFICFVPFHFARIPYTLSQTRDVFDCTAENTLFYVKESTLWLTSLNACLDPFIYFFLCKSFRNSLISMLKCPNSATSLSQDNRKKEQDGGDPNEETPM
SMILES,Ki [1] [nM],IC50 [2] [nM],Ratio IC50 [3]
CCCCOC(=O)N1CCN(C(=O)[C@H](CCC(=O)O)NC(=O)c2cc(OC3CCN(CCOC)CC3)cc(-c3ccccc3)n2)CC1,9.4,1200,1.1
CCCCOC(=O)N1CCN(C(=O)[C@H](CCC(=O)O)NC(=O)c2cc(OCC3CCN(C(=O)C(F)(F)F)CC3)cc(-c3ccccc3)n2)CC1,10,3000,2.8
CCCCOC(=O)N1CCN(C(=O)[C@H](CCC(=O)O)NC(=O)c2cc(OC(=O)N3CC[C@@H](OC)C3)cc(-c3ccccc3)n2)CC1,1.5,770,0.97
CCCCCOC(=O)N1CCN(C(=O)[C@H](CCC(=O)O)NC(=O)c2cc(N3CCC(CO)CC3)cc(-c3ccccc3)n2)CC1,2.4,1800,6.3
CCCCCCOC(=O)N1CCN(C(=O)[C@H](CCC(=O)O)NC(=O)c2cc(OCCN)cc(-c3ccccc3)n2)CC1,8.4,4500,7.9
CCCCOC(=O)N1CCN(C(=O)[C@H](CCC(=O)O)NC(=O)c2cc(OC(=O)N(C)C)cc(-c3ccccc3)n2)CC1,2,1100,1.1
CCCCCOC(=O)N1CCN(C(=O)[C@H](CCC(=O)O)NC(=O)c2cc(OC3CCNCC3)cc(-c3ccccc3)n2)CC1,3.5,500,0.64
CCCCCOC(=O)N1CCN(C(=O)[C@H](CCC(=O)O)NC(=O)c2cc(CCC(=O)N(C)C)cc(-c3ccccc3)n2)CC1,2.1,2900,2.7
CCCCOC(=O)N1CCN(C(=O)[C@H](CCC(=O)O)NC(=O)c2cc(OC(=O)N3CCOCC3)cc(-c3ccccc3)n2)CC1,1.7,760,0.75
CCCCCCOC(=O)N1CCN(C(=O)[C@H](CCC(=O)O)NC(=O)c2cc(OCCCC)cc(-c3ccccc3)n2)CC1,89,97000,65
CCCCOC(=O)N1CCN(C(=O)[C@H](CCC(=O)O)NC(=O)c2cc(OC(=O)N3CCC(OCC)CC3)cc(-c3ccccc3)n2)CC1,2.1,1000,1.2
CCCCOC(=O)N1CCN(C(=O)[C@H](CCC(=O)O)NC(=O)c2cc(NCCOC)cc(-c3ccccc3)n2)CC1,2.4,3200,2.4
CCCCCOC(=O)N1CCN(C(=O)[C@H](CCC(=O)O)NC(=O)c2cc(C(=O)NCCCOC)cc(-c3ccccc3)n2)CC1,6.1,4600,12
CCCCCOC(=O)N1CCN(C(=O)[C@H](CCC(=O)O)NC(=O)c2cc(C(=O)NCCC)cc(-c3ccccc3)n2)CC1,11,12000,20
CCCCOC(=O)N1CCN(C(=O)[C@H](CCC(=O)O)NC(=O)c2cc(OCC3CCN(C)CC3)cc(-c3ccccc3)n2)CC1,2.5,240,0.38
CCCCCCOC(=O)N1CCN(C(=O)[C@H](CCC(=O)O)NC(=O)c2cc(OCCOC)cc(-c3ccccc3)n2)CC1,14,8300,7.1

SMILES,Ki [1] [nM],IC50 [2] [nM],Ratio IC50 [3]
CCCCCOC(=O)N1CCN(C(=O)[C@H](CCC(=O)O)NC(=O)c2cc(OC(=O)N3CCCCC3)cc(-c3ccccc3)n2)CC1,11,2100,1.3
CCCCCOC(=O)N1CCN(C(=O)[C@H](CCC(=O)O)NC(=O)c2cc(CCCCOC)cc(-c3ccccc3)n2)CC1,8.3,4200,4.5
CCCCOC(=O)N1CCN(C(=O)[C@H](CCC(=O)O)NC(=O)c2cc(OC3CCN(C(=O)C(F)(F)F)CC3)cc(-c3ccccc3)n2)CC1,12,2100,3.4
CCCCCOC(=O)N1CCN(C(=O)[C@H](CCC(=O)O)NC(=O)c2cc(OC3CCN(C(C)C)CC3)cc(-c3ccccc3)n2)CC1,7,480,0.68
CCCCOC(=O)N1CCN(C(=O)[C@H](CCC(=O)O)NC(=O)c2cc(OCCO)cc(-c3ccccc3)n2)CC1,20,7900,5.1
CCCCCOC(=O)N1CCN(C(=O)[C@H](CCC(=O)O)NC(=O)c2cc(C(=O)NC)cc(-c3ccccc3)n2)CC1,10,6800,9.7
CCOC(=O)N1CCN(C(=O)[C@H](CCC(=O)O)NC(=O)c2cc(OCCCOC)cc(-c3ccccc3)n2)CC1,69,8200,11
CCCCOC(=O)N1CCN(C(=O)[C@H](CCC(=O)O)NC(=O)c2cc(N3CCC(NC)CC3)cc(-c3ccccc3)n2)CC1,2.7,1200,0.86
CCCCOC(=O)N1CCN(C(=O)[C@H](CCC(=O)O)NC(=O)c2cc(N3CCC(N(C)C)CC3)cc(-c3ccccc3)n2)CC1,5,1900,1.4
CCCCOC(=O)N1CCN(C(=O)[C@H](CCC(=O)O)NC(=O)c2cc(OC(=O)N(C)C3CCOC3)cc(-c3ccccc3)n2)CC1 (stereo partly specified),1.8,520,0.63
CCCCCOC(=O)N1CCN(C(=O)[C@H](CCC(=O)O)NC(=O)c2cc(C(=O)N3CCCCC3)cc(-c3ccccc3)n2)CC1,2.8,910,2.2
CCCCOC(=O)N1CCN(C(=O)[C@H](CCC(=O)O)NC(=O)c2cc(OCC3CCN(C(=O)COC)CC3)cc(-c3ccccc3)n2)CC1,2.6,1500,1.4
CCCCOC(=O)N1CCN(C(=O)[C@H](CCC(=O)O)NC(=O)c2cc(OC3CCN(C(=O)OCC)CC3)cc(-c3ccccc3)n2)CC1,20,3700,5.9
CCCCOC(=O)N1CCN(C(=O)[C@H](CCC(=O)O)NC(=O)c2cc(OCCCCO)cc(-c3ccccc3)n2)CC1,4.9,4500,6.7
CCCCCOC(=O)N1CCN(C(=O)[C@H](CCC(=O)O)NC(=O)c2cc(N3CCC(OC)CC3)cc(-c3ccccc3)n2)CC1,15,3900,3
CCOC(=O)N1CCN(C(=O)[C@H](CCC(=O)O)NC(=O)c2cc(OCc3ccccc3)cc(-c3ccccc3)n2)CC1,28,31000,42

# Now from value to compound, other results behind:
Ki [1] [nM],IC50 [2] [nM],SMILES,Ratio IC50 [3]
94,31000,CCOC(=O)N1CCN(C(=O)[C@H](CCC(=O)O)NC(=O)c2cc(OCC)cc(-c3ccccc3)n2)CC1,44
4.9,690,CCCCCOC(=O)N1CCN(C(=O)[C@H](CCC(=O)O)NC(=O)c2cc(OC(=O)N3CC[C@H](OC)C3)cc(-c3ccccc3)n2)CC1,1
11,350,CCCCCOC(=O)N1CCN(C(=O)[C@H](CCC(=O)O)NC(=O)c2cc(C(=O)N(C)C3CCN(C)CC3)cc(-c3ccccc3)n2)CC1,0.83
4.5,3500,CCCCCOC(=O)N1CCN(C(=O)[C@H](CCC(=O)O)NC(=O)c2cc(OCC3CCN(C(=O)C(F)(F)F)CC3)cc(-c3ccccc3)n2)CC1,4.8
6.5,1000,CCCCCOC(=O)N1CCN(C(=O)[C@H](CCC(=O)O)NC(=O)c2cc(N3CCC(NC)CC3)cc(-c3ccccc3)n2)CC1,1.1
3.9,2100,CCCCOC(=O)N1CCN(C(=O)[C@H](CCC(=O)O)NC(=O)c2cc(OCC3CCN(C(C)=O)CC3)cc(-c3ccccc3)n2)CC1,1.4
11,2300,CCCCOC(=O)N1CCN(C(=O)[C@H](CCC(=O)O)NC(=O)c2cc(OCC3CCOCC3)cc(-c3ccccc3)n2)CC1,3.6
8.6,420,CCCCCOC(=O)N1CCN(C(=O)[C@H](CCC(=O)O)NC(=O)c2cc(C(=O)N(C)CCCN(C)C)cc(-c3ccccc3)n2)CC1,0.96
2.4,1100,CCCCCOC(=O)N1CCN(C(=O)[C@H](CCC(=O)O)NC(=O)c2cc(C(=O)N(C)C)cc(-c3ccccc3)n2)CC1,1
62,24000,CCOC(=O)N1CCN(C(=O)[C@H](CCC(=O)O)NC(=O)c2cc(O)cc(-c3ccccc3)n2)CC1,41
6.9,3900,CCCCOC(=O)N1CCN(C(=O)[C@H](CCC(=O)O)NC(=O)c2cc(OC3CCCNC3)cc(-c3ccccc3)n2)CC1 (stereo partly specified),1.8
1.7,5800,CCCCCOC(=O)N1CCN(C(=O)[C@H](CCC(=O)O)NC(=O)c2cc(NC(=O)OCC3CCNCC3)cc(-c3ccccc3)n2)CC1,3.7
4.7,3400,CCCCCOC(=O)N1CCN(C(=O)[C@H](CCC(=O)O)NC(=O)c2cc(NC(=O)NCC(=O)N(C)C)cc(-c3ccccc3)n2)CC1,3.9
9.2,5500,CCCCCOC(=O)N1CCN(C(=O)[C@H](CCC(=O)O)NC(=O)c2cc(NC(=O)N3CCC(OC)CC3)cc(-c3ccccc3)n2)CC1,6.1
2.5,2000,CCCCOC(=O)N1CCN(C(=O)[C@H](CCC(=O)O)NC(=O)c2cc(OC3CCN(C)CC3)cc(-c3ccccc3)n2)CC1,1.9

# From ChEMBL document CHEMBL1157562, “Piperazinyl glutamate pyridines as potent orally bioavailable P2Y12 antagonists for inhibition of platelet aggregation” (J Med Chem, 2010)
